ChEMBL document CHEMBL1671844, “Structure guided development of potent reversibly binding penicillin binding protein inhibitors” (ACS Med Chem Lett, 2011)

Key:
[1] = target: D-alanyl-D-alanine carboxypeptidase (Actinomadura sp. R39, UniProt P39045); assay: Inhibition of Actinomadura R39 PBP after 60 mins
[2] = target: D-alanyl-D-alanine carboxypeptidase (Actinomadura sp. R39) (UniProt P39045); assay: Inhibition of Actinomadura R39 PBP assessed as residual activity at 100 uM after 60 mins
Outline: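 Percentage residual activity of R39 measured with compound at 100 μM, in triplicate.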

Chain of D-alanyl-D-alanine carboxypeptidase (Actinomadura sp. R39) (P39045 whole entry): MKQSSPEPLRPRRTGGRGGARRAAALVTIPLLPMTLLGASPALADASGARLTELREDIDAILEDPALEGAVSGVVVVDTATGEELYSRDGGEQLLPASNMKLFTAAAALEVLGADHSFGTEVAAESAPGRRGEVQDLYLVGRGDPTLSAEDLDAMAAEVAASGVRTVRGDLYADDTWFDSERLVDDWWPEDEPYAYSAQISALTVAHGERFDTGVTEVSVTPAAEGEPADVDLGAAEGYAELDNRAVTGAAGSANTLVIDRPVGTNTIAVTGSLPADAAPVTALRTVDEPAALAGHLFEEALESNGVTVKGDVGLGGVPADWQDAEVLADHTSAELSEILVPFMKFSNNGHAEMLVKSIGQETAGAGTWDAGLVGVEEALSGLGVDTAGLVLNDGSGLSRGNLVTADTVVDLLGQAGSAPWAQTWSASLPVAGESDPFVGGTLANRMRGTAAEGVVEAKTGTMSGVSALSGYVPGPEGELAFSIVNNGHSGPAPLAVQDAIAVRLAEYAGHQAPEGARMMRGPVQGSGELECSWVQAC
Chain of D-alanyl-D-alanine carboxypeptidase (P39045 whole entry): as above

SMILES | IC50 [1] [µM] | Activity [2] [%] | Ki [1] [µM]
C[C@@H](NC(=O)c1ccccc1NS(=O)(=O)c1ccccc1)B(O)O | 0.37 | 3 | –
C[C@@H](NC(=O)c1ccc2ccccc2c1)B(O)O | 14 | 19 | –
C[C@@H](NC(=O)c1c(F)cccc1-c1ccccc1)B(O)O | 0.27 | 0 | –
C[C@@H](NC(=O)c1c(Cl)cccc1Cl)B(O)O | 4.2 | 3 | –
C[C@@H](NC(=O)c1ccccc1C(=O)c1ccc2ccccc2c1)B(O)O | 0.08 | 0 | 0.105
C[C@@H](NC(=O)c1ccccc1Cc1ccccc1)B(O)O | 1.8 | 5 | –
C[C@H](NC(=O)c1c(F)cccc1F)B(O)O | 3.3 | 3 | –
C[C@@H](NC(=O)c1ccccc1-c1ccccc1)B(O)O | 1.31 | 5 | –
C[C@@H](NC(=O)c1ccccc1C(c1ccccc1)c1ccccc1)B(O)O | < 0.08 | 1 | 0.063
C[C@H](NC(=O)c1ccccc1Cc1ccccc1)B(O)O | 7.2 | 16 | –
C[C@@H](NC(=O)c1ccc2sccc2c1)B(O)O | 2.2 | 8 | –
CC(C)c1ccccc1C(=O)N[C@H](C)B(O)O | 59 | 36 | –
C[C@@H](NC(=O)c1c(F)cccc1F)B(O)O | 0.5 | 0 | –
